From PubChem BioAssay
Hits are enriched below; roughly 3.1% of the tested compounds scored in any of these assays.
KCNK3 inh: human KCNK3 channel inhibition, primary screen. CHO-KCNK3 thallium flux, FluxOR fluorescence; active compounds read low. B-score at 10 µM. 0.84% of 340,000 active;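 active means B-score under library mean minus 4 SD, starting fluorescence ratio at most library mean plus 5 SD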;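 further: more negative B-score means stronger inhibition of thallium flux through KCNK3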
KCNQ1 pot: potentiators or activators of human KCNQ1 potassium channel; P51787; B-score at 10 µM; CHO-K1 KCNQ1, thallium flux FluxOR fluorescence; active compounds read high; 0.35% of 310,000 active;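 active means fluorescence ratio B-score, a plate-corrected score, at least three library SD, with initial intensity B-score within 5 SD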
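Test system: CHO-K1 cells stably expressing KCNQ1 / Medium: assay buffer / Also added: depolarizing K+/Tl+ stimulus, K2SO4 and Tl2SO4 each 12.5 mM in 5x stock / Incubation: 90 min dye loading and 20 min compound exposure, both at room temperature / Signal: thallium influx via FluxOR fluorescence, kinetic imaging / Evaluation: B score of baseline-normalized fluorescence ratio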
KCNQ1 block: blocks the human KCNQ1 potassium channel; P51787; CHO-K1 KCNQ1, FluxOR thallium flux fluorescence; active compounds read high; B-score at 10 µM; 1.3% of 310,000 active; AID 2642;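 active means compounds whose thallium flux B-score, printed positive for inhibition, exceeds three library SD while starting fluorescence stays within three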;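 further: channel opened by potassium depolarization with thallium stimulus after 20 min compound exposure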
KCNK9 block: inhibitors of human KCNK9 two-pore domain potassium channel; Q9NPC2; HEK293 KCNK9, FluxOR thallium flux fluorescence; active compounds read low; B-score at 10 µM; 1.2% of 310,000 active;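 active means ratio B-score over 3 SD below the library mean, with starting fluorescence within 5 SD of its mean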;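 further: negative B-score means less thallium flux so channel inhibition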
hERG protect: compounds protecting human hERG from proarrhythmic drug block; CHO-hERG, FluxOR thallium flux, dofetilide IC70 present; activation (rescue from dofetilide block), less the hit threshold, % at 10 µM; 0.51% of 310,000 active;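 active means activation above the mean of controls blocked by dofetilide plus 5 SD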;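 further: thallium influx through hERG after potassium depolarization seen as dye fluorescence rise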
Target sequence (Q12809 whole entry, looked up): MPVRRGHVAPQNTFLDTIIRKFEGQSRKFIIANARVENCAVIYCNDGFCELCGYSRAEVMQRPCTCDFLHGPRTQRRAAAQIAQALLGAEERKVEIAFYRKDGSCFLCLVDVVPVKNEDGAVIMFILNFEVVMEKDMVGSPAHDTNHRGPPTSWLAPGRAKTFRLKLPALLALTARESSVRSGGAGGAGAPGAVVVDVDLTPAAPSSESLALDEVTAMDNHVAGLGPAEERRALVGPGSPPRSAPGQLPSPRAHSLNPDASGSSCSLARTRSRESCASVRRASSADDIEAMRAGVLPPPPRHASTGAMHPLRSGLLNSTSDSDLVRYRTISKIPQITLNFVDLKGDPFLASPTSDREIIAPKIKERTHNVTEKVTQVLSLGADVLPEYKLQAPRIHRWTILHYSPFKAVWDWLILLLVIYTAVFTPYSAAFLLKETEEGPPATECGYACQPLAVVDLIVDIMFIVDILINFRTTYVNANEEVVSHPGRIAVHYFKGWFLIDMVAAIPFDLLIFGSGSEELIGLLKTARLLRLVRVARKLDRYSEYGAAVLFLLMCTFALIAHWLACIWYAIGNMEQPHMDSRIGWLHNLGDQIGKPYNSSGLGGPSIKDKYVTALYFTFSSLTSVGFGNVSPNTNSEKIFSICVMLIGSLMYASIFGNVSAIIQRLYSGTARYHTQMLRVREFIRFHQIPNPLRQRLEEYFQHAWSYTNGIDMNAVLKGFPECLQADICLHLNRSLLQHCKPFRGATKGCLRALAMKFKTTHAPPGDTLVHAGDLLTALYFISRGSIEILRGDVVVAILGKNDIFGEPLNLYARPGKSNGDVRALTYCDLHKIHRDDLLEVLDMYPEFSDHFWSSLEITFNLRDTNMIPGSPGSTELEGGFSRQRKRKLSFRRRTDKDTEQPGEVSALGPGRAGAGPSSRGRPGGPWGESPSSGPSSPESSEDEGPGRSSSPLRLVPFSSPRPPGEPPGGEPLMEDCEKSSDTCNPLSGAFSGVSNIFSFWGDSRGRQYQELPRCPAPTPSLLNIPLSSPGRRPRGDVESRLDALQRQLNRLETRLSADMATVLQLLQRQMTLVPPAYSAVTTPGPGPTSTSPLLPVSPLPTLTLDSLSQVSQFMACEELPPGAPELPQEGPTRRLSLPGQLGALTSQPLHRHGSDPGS
KCNQ1 inh valid: confirmation of human KCNQ1 potassium channel inhibitors. shares compounds with KCNQ1 block. KCNQ1 cell line, FluxOR thallium flux fluorescence. inhibition, % at 10 µM. 93% of 1,600 active. AID 588353;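 active means primary screen active, with duplicate mean exceeding buffer control mean plus 3 SD of buffer wells, cut at about 28% in these data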
CHO KCNQ1 ctr: activity in parental CHO cells lacking KCNQ1; fluorescence ratio (Tl flux) at 10 µM; shares compounds with KCNQ1 block; 21% of 1,600 active; parental CHO-K1, FluxOR thallium flux fluorescence ratio; active compounds read low; zero means no signal rise above baseline;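 active means mean of duplicate thallium-flux fluorescence ratios in parental host cells more than 5 SD below the buffer control mean, cut at about 0.38 in these data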;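 further: ratio is peak minus minimum fluorescence divided by baseline fluorescence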
KCNQ1 ephys val: blocks human KCNQ1 current in automated patch clamp. shares compounds with KCNQ1 block. KCNQ1-CHO cells. calls only at 10 µM. 20% of 490 active. AID 624120;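 active means KCNQ1 current drop exceeding 3 SD of negative control wells, seen in both duplicate runs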;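 further: steady state current during a 2 s step from -80 to +40 mV; negative values mean current inhibition and positive values mean potentiation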
KCNQ2 inh: KCNQ1 inhibitor that also blocks rat KCNQ2 channel; inhibition, % at 10 µM; shares compounds with KCNQ1 block; 71% of 1,600 active; KCNQ2 cells, FluxOR thallium flux fluorescence; AID 651746;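 active means mean percent inhibition of the KCNQ2 thallium signal more than 5 SD above the buffer-only control wells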;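 further: KCNQ2 expressed in CHO cells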
KCNQ1 KCNE1 spec: selectivity of KCNQ1 inhibitors: inhibition of human KCNQ1/KCNE1 channel; shares compounds with KCNQ1 block; KCNQ1/KCNE1 cells, FluxOR thallium flux fluorescence; inhibition, % at 10 µM; 77% of 1,600 active;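 active means mean percent inhibition of duplicate wells above the buffer-only control mean plus 3 SD of those controls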
KCNK9 block conf: confirmation of human KCNK9 potassium channel inhibitors | HEK293 KCNK9 cells, FluxOR thallium flux fluorescence | 43% of 4,900 active | shares compounds with KCNK9 block | inhibition, % at 10 µM;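 active means thallium signal inhibited by more than 5 SD of the compound-free buffer control wells, on both duplicate plates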
Kir21 sel: selectivity of KCNK9 modulators against mouse Kir2.1. shares compounds with KCNK9 block. Kir2.1 cells, FluxOR thallium flux fluorescence. inhibition, % at 10 µM. 4% of 4,900 active. AID 492993;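 active means thallium signal drop more than 5 SD beyond the mean of the no-compound control wells, seen in both duplicate plates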;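 further: signal is fluorescence rise after thallium addition divided by baseline fluorescence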
KCNK9 uninduced: second check of KCNK9 modulator effects in non-induced HEK293 cells. 40% of 4,900 active. shares compounds with KCNK9 block. inhibition, % at 10 µM. AID 492997. FluxOR thallium flux;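 active means thallium signal drop beyond 5 SD of the untreated control mean, on both duplicate plates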
KCNK3 inh conf: human KCNK3 channel inhibition, confirmation assay; shares compounds with KCNK3 inh; CHO-KCNK3 thallium flux, FluxOR fluorescence; 0% buffer, 100% carvedilol maximal block; ratio percent of control, % at 10 µM; 99% of 2,400 active;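 active means ratio percent of control, averaged over triplicates, above buffer control mean plus 5 SD, cut at about 64% in these data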;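 further: ratio is the fluorescence rise from min to max over baseline after thallium stimulus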
KCNK3 noninduced: activity in cells without induced KCNK3 expression; non-induced KCNK3 parental cells, FluxOR thallium flux; active compounds read low; shares compounds with KCNK3 inh; thallium flux ratio (lower = more inhibition) at 10 µM; 40% of 2,400 active;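 active means thallium flux ratio, averaged over three wells, more than 5 SD below the buffer control mean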;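 further: host cells are CHO cells without KCNK3 induction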
Hits are given with their value; – = inactive; · = no result shown.

SMILES | KCNK3 inh | KCNQ1 pot | KCNQ1 block | KCNK9 block | hERG protect | KCNK9 block conf | Kir21 sel | KCNK9 uninduced | others
CCOC(=O)C1(c2ccccc2)CCN(CCc2ccc(NC(=O)CCC(=O)O)cc2)CC1 | – | · | · | · | · | · | · | ·
O=C(c1cc(F)ccc1F)C1CCCN(CCCc2ccccc2)C1 (centres undefined) | – | – | – | – | – | · | · | ·
CC(=NCCN1CCCCC1)c1c(O)n(-c2ccccc2)c(=O)[nH]c1=O | – | – | – | – | – | – | – | –
O=C(c1ccc(Cl)cc1)C1CCCN(Cc2cccc3cccnc23)C1 (centres undefined) | – | – | – | – | – | – | – | –
O=C(c1ccc(F)cc1)C(Cc1ccccc1)N1CCCCC1 (centres undefined) | – | – | – | – | – | · | · | ·
Cc1ccc(-n2nc(C)c3c2NC(=O)CSC3c2ccc3c(c2)OCO3)cc1 (centres undefined) | – | – | – | -13 | – | 36% | – | 31%
Cc1cc[n+](Cc2ccccc2)cc1 | – | – | – | – | – | · | · | ·
COc1cc(C)c(CN2CC=C(c3ccc(F)cc3)CC2)cc1C | – | – | – | – | – | – | – | –
C/C(=N\NC(=O)c1ccccc1)c1c(O)n(Cc2ccccc2)c(=O)[nH]c1=O | – | – | – | – | – | · | · | ·
COc1ccccc1OCC(=O)N1CCCC(N(C)Cc2ccccc2)C1 (centres undefined) | – | – | – | – | – | · | · | ·
OC(CN1CC=C(c2ccccc2)CC1)c1ccccc1 (centres undefined) | – | – | – | – | – | · | · | ·
Oc1cc(Cl)ccc1Oc1ccc(Cl)cc1Cl | – | – | 9 | -7.3 | – | · | · | · | KCNQ1 inh valid=52;CHO KCNQ1 ctr=–;KCNQ2 inh=–;KCNQ1 KCNE1 spec=86%
COC(=O)C1=C(c2cccc(Cl)c2)C[C@@H]2CC[C@H]1N2C(=O)N1CCCC1 | – | · | · | · | · | · | · | ·
CC12CCC(=O)C=C1C=CC1C2CCC2(C)C(O)CCC12 (centres undefined) | – | · | · | · | · | · | · | ·
COc1cccc(C(=O)C2CCCN(Cc3ccc(F)cc3)C2)c1 (centres undefined) | – | – | – | – | – | – | – | –
Cc1cccc(CC(c2cccc(C)c2)N(C)C)c1 (centres undefined) | – | · | · | · | · | · | · | ·
COC(=O)C1=C(c2cccc(C#N)c2)C[C@@H]2CC[C@H]1N2C(=O)N1CCCCC1 | – | · | · | · | · | · | · | ·
O=C(c1cc(F)ccc1F)C1CCCN(Cc2cccc(Cl)c2)C1 (centres undefined) | – | – | – | – | – | – | – | –
Cc1cccc2c1=NC(=O)/C(=C/c1c(O)[nH]c(=O)[nH]c1=O)C=2 | – | – | – | – | – | · | · | ·
CCCCC/C(=N/O)c1c(C)[nH]c2ccccc12 | – | – | – | – | – | · | · | ·
Cc1cc(O)c(CN2CC=C(c3ccccc3)CC2)cc1C(C)C | – | – | – | – | – | – | – | –
Clc1cnc(Oc2ccc(Oc3ncc(Cl)cc3Cl)cc2)c(Cl)c1 | – | – | – | – | – | – | – | –
Cc1sc2ncnc(N3CCC(C(=O)Nc4ccc(C#N)c(Cl)c4)CC3)c2c1C | -10 | – | 7 | – | – | · | · | · | KCNQ1 inh valid=132;CHO KCNQ1 ctr=–;KCNQ1 ephys val=–;KCNQ2 inh=112%;KCNQ1 KCNE1 spec=156%;KCNK3 inh conf=131;KCNK3 noninduced=0.15
CCC(=NCCOc1ccc(Cl)cc1)c1c(O)n(C)c(=O)n(C)c1=O | – | – | 7 | – | – | · | · | · | KCNQ1 inh valid=122;CHO KCNQ1 ctr=0.34;KCNQ2 inh=114%;KCNQ1 KCNE1 spec=144%
O=C(c1ccc2c(c1)OCO2)C1CCCN(Cc2c(F)cccc2Cl)C1 (centres undefined) | – | – | – | – | – | – | – | –
SMILES | KCNK3 inh | KCNQ1 pot | KCNQ1 block | KCNK9 block | hERG protect | KCNK9 block conf | Kir21 sel | KCNK9 uninduced | others
Cc1ccc(O)c(C(=O)c2cc(C(=O)NCc3ccccc3)c(=O)n(Cc3ccccc3)c2)c1 | – | – | – | -10 | – | 38% | – | 46%
COc1cccc(C(=O)C2CCCN(Cc3ccc4nsnc4c3)C2)c1 (centres undefined) | – | – | – | – | – | – | – | –
Cc1cccc(CN2CCCC(C(=O)c3cccc(OC(C)C)c3)C2)n1 (centres undefined) | – | – | – | – | – | – | – | –
O=C(c1ccccc1F)c1cn(Cc2ccccc2)c2ccccc12 | -9.4 | – | 6 | -7.5 | – | · | · | · | KCNQ1 inh valid=85;CHO KCNQ1 ctr=–;KCNQ2 inh=85%;KCNQ1 KCNE1 spec=130%;KCNK3 inh conf=113;KCNK3 noninduced=0.16
COC(=O)C1=C(c2ccc(C(C)=O)cc2)C[C@@H]2CC[C@H]1N2C(=O)NC1CC1 | – | · | · | · | · | · | · | ·
COc1ccc(C2SCC(=O)Nc3c2c(C)nn3-c2ccccc2)cc1 (centres undefined) | – | – | – | – | – | · | · | ·
CC(C)(C)c1nc(N2CCN(C(=O)c3ccco3)CC2)c2nnn(Cc3ccccc3Cl)c2n1 | – | – | 7 | – | – | · | · | · | KCNQ1 inh valid=116;CHO KCNQ1 ctr=0.36;KCNQ2 inh=101%;KCNQ1 KCNE1 spec=136%
C[CH2][Hg][S]c1ccccc1C(=O)O | – | · | · | · | · | · | · | ·
COc1ccccc1N1CCN(C2CCCN(C(=O)COc3ccccc3Cl)C2)CC1 (centres undefined) | – | – | – | – | – | – | – | –
COc1cccc(C(=O)C2CCCN(Cc3cnn(C(C)C)c3)C2)c1 (centres undefined) | – | – | – | – | – | · | · | ·
CCOC(=O)c1c(C)n(Cc2ccccc2)c2ccc(OCC(O)CNC(C)(C)C)cc12 (centres undefined) | – | – | – | – | – | · | · | ·
CCCCC/C(=N\O)c1c[nH]c2ccccc12 | – | – | – | -13 | – | 56% | – | 25%
COC(=O)C1=C(c2ccc(-c3ccccc3)c(F)c2)C[C@@H]2CC[C@H]1N2C(=O)NCCCOC(C)C | – | · | · | · | · | · | · | ·
